≈ marks a conversion by molar mass, not a printed value.
What was measured:
Aspergillus lentulus [1] = assay: Antimicrobial activity against Aspergillus lentulus isolate CNM-CM-3583 obtained from sputum of patient after 48 hrs by broth microdilution method; type: functional; conditions: isolate CNM-CM-3583, 48 h
Summary of the method: (§1)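 CLSI M38-A broth microdilution with modifications: RPMI 1640 with L-glutamine, 2% glucose, buffered to pH 7 with 0.165 M MOPS. Inoculum of 1 × 10^5 to 5 × 10^5 CFU/ml from 3- to 5-day-old cultures. Incubated 35°C, 48 h, humid. Visual reading with a mirror. MIC is complete growth inhibition; echinocandin MEC is hyphal morphological alteration. Azoles 8 to 0.015 μg/ml; others 16 to 0.03 μg/ml.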

Neosartorya hiratsukae [2] = assay: Antimicrobial activity against Neosartorya hiratsukae isolate CNM-CM-3764 obtained from oropharyngeal exudate of patient after 48 hrs by broth microdilution method; type: functional; conditions: Aspergillus hiratsukae, isolate CNM-CM-3764, 48 h; summary of the method: as §1
Aspergillus lentulus [3] = assay: Antimicrobial activity against Aspergillus lentulus isolate CNM-CM-4330 obtained from sputum of patient after 48 hrs by broth microdilution method; type: functional; conditions: isolate CNM-CM-4330, 48 h; summary of the method: as §1
Aspergillus viridinutans [4] = assay: Antimicrobial activity against Aspergillus viridinutans isolate CNM-CM-3147 obtained from oropharyngeal exudate of patient after 48 hrs by broth microdilution method; type: functional; conditions: isolate CNM-CM-3147, 48 h; summary of the method: as §1
[5] = test system: Neosartorya pseudofischeri; assay: Antimicrobial activity against Neosartorya pseudofischeri isolate CNM-CM-3769 obtained from sputum of patient after 48 hrs by broth microdilution method; type: functional; conditions: Aspergillus thermomutatus
Summary of the method: (§2)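 CLSI M38-A broth microdilution with modifications: RPMI 1640 with L-glutamine, MOPS-buffered to pH 7, plus 2% glucose. Inoculum 1 × 10^5 to 5 × 10^5 CFU/ml from 3–5-day cultures. Incubated at 35°C for 48 h, humid. Read visually with a mirror. MIC = complete growth inhibition; echinocandin MEC = altered hyphal morphology. QC strain A. fumigatus ATCC 2004305.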

Aspergillus lentulus [6] = assay: Antimicrobial activity against Aspergillus lentulus isolate CNM-CM-4370 obtained from sputum of patient after 48 hrs by broth microdilution method; type: functional; conditions: isolate CNM-CM-4370, 48 h; summary of the method: as §1
[7] = test system: Aspergillus fumigatiaffinis; assay: Antimicrobial activity against Aspergillus fumigatiaffinis isolate CNM-CM-3227 obtained from bronchoalveolar lavage fluid of patient after 48 hrs by broth microdilution method; conditions: isolate CNM-CM-3227, Lung
Aspergillus lentulus [8] = assay: Antimicrobial activity against Aspergillus lentulus isolate CNM-CM-3134 obtained from sputum of patient after 48 hrs by broth microdilution method; type: functional; conditions: isolate CNM-CM-3134, 48 h; summary of the method: as §1
Aspergillus fumigatus = assay: Antimicrobial activity against Aspergillus fumigatus ATCC 2004305 after 48 hrs by broth microdilution method; type: functional; conditions: ATCC 2004305, 48 h
Aspergillus lentulus [9] = assay: Antimicrobial activity against Aspergillus lentulus isolate CNM-CM-4428 obtained from skin of patient after 48 hrs by broth microdilution method; type: functional; conditions: isolate CNM-CM-4428, 48 h; summary of the method: as §1
Aspergillus lentulus [10] = assay: Antimicrobial activity against Aspergillus lentulus isolate CNM-CM-4420 obtained from nail of patient after 48 hrs by broth microdilution method; type: functional; conditions: isolate CNM-CM-4420, 48 h; summary of the method: as §1
Neosartorya hiratsukae [11] = assay: Antimicrobial activity against Neosartorya hiratsukae isolate CNM-CM-3740 obtained from oropharyngeal exudate of patient after 48 hrs by broth microdilution method; type: functional; conditions: Aspergillus hiratsukae, isolate CNM-CM-3740, 48 h; summary of the method: as §1
Aspergillus lentulus [12] = assay: Antimicrobial activity against Aspergillus lentulus isolate CNM-CM-3538 obtained from sputum of patient after 48 hrs by broth microdilution method; type: functional; conditions: isolate CNM-CM-3538, 48 h; summary of the method: as §1
Aspergillus lentulus [13] = assay: Antimicrobial activity against Aspergillus lentulus isolate CNM-CM-4415 obtained from sputum of patient after 48 hrs by broth microdilution method; type: functional; conditions: isolate CNM-CM-4415, 48 h; summary of the method: as §1
Neosartorya hiratsukae [14] = assay: Antimicrobial activity against Neosartorya hiratsukae isolate CNM-CM-4328 obtained from cornea of patient after 48 hrs by broth microdilution method; type: functional; conditions: Aspergillus hiratsukae, isolate CNM-CM-4328, Cornea; summary of the method: as §1
Aspergillus lentulus [15] = assay: Antimicrobial activity against Aspergillus lentulus isolate CNM-CM-3537 obtained from sputum of patient after 48 hrs by broth microdilution method; type: functional; conditions: isolate CNM-CM-3537, 48 h; summary of the method: as §1
Neosartorya hiratsukae [16] = assay: Antimicrobial activity against Neosartorya hiratsukae isolate CNM-CM-3305 obtained from skin of patient after 48 hrs by broth microdilution method; type: functional; conditions: Aspergillus hiratsukae, isolate CNM-CM-3305, 48 h; summary of the method: as §1
[17] = test system: Aspergillus fumigatiaffinis; assay: Antimicrobial activity against Aspergillus fumigatiaffinis isolate CNM-CM-2280 obtained from sputum of patient after 48 hrs by broth microdilution method; conditions: isolate CNM-CM-2280, 48 h
[18] = test system: Neosartorya pseudofischeri; assay: Antimicrobial activity against Neosartorya pseudofischeri isolate CNM-CM-4060 obtained from sputum of patient after 48 hrs by broth microdilution method; type: functional; conditions: Aspergillus thermomutatus; summary of the method: as §2
Aspergillus lentulus [19] = assay: Antimicrobial activity against Aspergillus lentulus isolate CNM-CM-3364 obtained from bronchoalveolar lavage fluid of patient after 48 hrs by broth microdilution method; type: functional; conditions: isolate CNM-CM-3364, Lung; summary of the method: as §1
Neosartorya hiratsukae [20] = assay: Antimicrobial activity against Neosartorya hiratsukae isolate CNM-CM-3303 obtained from skin of patient after 48 hrs by broth microdilution method; type: functional; conditions: Aspergillus hiratsukae, isolate CNM-CM-3303, 48 h; summary of the method: as §1
Aspergillus viridinutans [21] = assay: Antimicrobial activity against Aspergillus viridinutans isolate CNM-CM-4518 obtained from nail of patient after 48 hrs by broth microdilution method; type: functional; conditions: isolate CNM-CM-4518, 48 h; summary of the method: as §1
[22] = test system: Aspergillus fumisynnematus; assay: Antimicrobial activity against Aspergillus fumisynnematus isolate CNM-CM-4063 obtained from bronchoalveolar aspirate of patient after 48 hrs by broth microdilution method; type: functional; conditions: isolate CNM-CM-4063, Lung; summary of the method: as §1
Aspergillus lentulus [23] = assay: Antimicrobial activity against Aspergillus lentulus isolate CNM-CM-4426 obtained from sputum of patient after 48 hrs by broth microdilution method; type: functional; conditions: isolate CNM-CM-4426, 48 h; summary of the method: as §1
Aspergillus lentulus [24] = assay: Antimicrobial activity against Aspergillus lentulus isolate CNM-CM-3599 obtained from sputum of patient after 48 hrs by broth microdilution method; type: functional; conditions: isolate CNM-CM-3599, 48 h; summary of the method: as §1
Aspergillus lentulus [25] = assay: Antimicrobial activity against Aspergillus lentulus isolate CNM-CM-4387 obtained from sputum of patient after 48 hrs by broth microdilution method; type: functional; conditions: isolate CNM-CM-4387, 48 h; summary of the method: as §1
Aspergillus lentulus [26] = assay: Antimicrobial activity against Aspergillus lentulus isolate CNM-CM-1290 obtained from sputum of patient after 48 hrs by broth microdilution method; type: functional; conditions: isolate CNM-CM-1290, 48 h; summary of the method: as §1
[27] = test system: Neosartorya pseudofischeri; assay: Antimicrobial activity against Neosartorya pseudofischeri isolate CNM-CM-2270 obtained from sputum of patient after 48 hrs by broth microdilution method; type: functional; conditions: Aspergillus thermomutatus, isolate CNM-CM-2270, 48 h; summary of the method: as §2
[28] = test system: Neosartorya pseudofischeri; assay: Antimicrobial activity against Neosartorya pseudofischeri isolate CNM-CM-3914 obtained from nail of patient after 48 hrs by broth microdilution method; type: functional; conditions: Aspergillus thermomutatus, isolate CNM-CM-3914, 48 h; summary of the method: as §2

With `C[C@@H]1[C@H](O)[C@@H](C)/C=C/C=C/C=C/C=C/C=C/C=C/C=C/[C@H](O[C@@H]2O[C@H](C)[C@@H](O)[C@H](N)[C@@H]2O)C[C@@H]2O[C@](O)(C[C@@H](O)C[C@@H](O)[C@H](O)CC[C@@H](O)C[C@@H](O)CC(=O)O[C@H]1C)C[C@H](O)[C@H]2C(=O)O` [AMPHOTERICIN B] the MIC (Aspergillus lentulus [1]) was 8 µg/mL (≈ 8.66 µM), the MIC (Neosartorya hiratsukae [2]) was 1 µg/mL (≈ 1.08 µM) and the MIC (Aspergillus lentulus [3]) was 8 µg/mL (≈ 8.66 µM). The MIC (Aspergillus viridinutans [4]) was 0.58 µg/mL (≈ 0.628 µM), the MIC [5] was 1 µg/mL (≈ 1.08 µM) and the MIC (Aspergillus lentulus [6]) was 7.33 µg/mL (≈ 7.93 µM). For the same compound, the MIC [7] was 8 µg/mL (≈ 8.66 µM), the MIC (Aspergillus lentulus [8]) was 10 µg/mL (≈ 10.8 µM) and the MIC (Aspergillus fumigatus) was 0.25 µg/mL (≈ 0.271 µM). The MIC (Aspergillus lentulus [9]) was 12 µg/mL (≈ 13 µM), the MIC (Aspergillus lentulus [10]) was 10.7 µg/mL (≈ 11.5 µM) and the MIC (Neosartorya hiratsukae [11]) was 0.66 µg/mL (≈ 0.714 µM). For the same compound, the MIC (Aspergillus lentulus [12]) was 7.25 µg/mL (≈ 7.85 µM), the MIC (Aspergillus lentulus [13]) was 6 µg/mL (≈ 6.49 µM) and the MIC (Neosartorya hiratsukae [14]) was 0.75 µg/mL (≈ 0.812 µM). The MIC (Aspergillus lentulus [15]) was 7 µg/mL (≈ 7.58 µM), the MIC (Neosartorya hiratsukae [16]) was 0.31 µg/mL (≈ 0.335 µM) and the MIC [17] was 16 µg/mL (≈ 17.3 µM). The MIC [18] was 0.25 µg/mL (≈ 0.271 µM), the MIC (Aspergillus lentulus [19]) was 8.4 µg/mL (≈ 9.09 µM) and the MIC (Neosartorya hiratsukae [20]) was 0.5 µg/mL (≈ 0.541 µM). It also gave an MIC (Aspergillus viridinutans [21]) of 0.37 µg/mL (≈ 0.4 µM), an MIC [22] of 1 µg/mL (≈ 1.08 µM) and an MIC (Aspergillus lentulus [23]) of 12 µg/mL (≈ 13 µM). The MIC (Aspergillus lentulus [24]) was 2.66 µg/mL (≈ 2.88 µM), the MIC (Aspergillus lentulus [25]) was 6 µg/mL (≈ 6.49 µM) and the MIC (Aspergillus lentulus [26]) was 4.5 µg/mL (≈ 4.87 µM). For the same compound, the MIC [27] was 0.17 µg/mL (≈ 0.184 µM) and the MIC [28] was 0.25 µg/mL (≈ 0.271 µM).
In the case of `CC[C@H](C)C[C@H](C)CCCCCCCCC(=O)N[C@H]1C[C@@H](O)[C@@H](NCCN)NC(=O)[C@@H]2[C@@H](O)CCN2C(=O)[C@H]([C@H](O)CCN)NC(=O)[C@H]([C@H](O)[C@@H](O)c2ccc(O)cc2)NC(=O)[C@@H]2C[C@@H](O)CN2C(=O)[C@H]([C@@H](C)O)NC1=O` [CASPOFUNGIN], the minimal effective concentration (Aspergillus lentulus [1]; read-out: MEC) is reported as 1 µg/mL, the minimal effective concentration (Neosartorya hiratsukae [2]; read-out: MEC) is reported as 0.26 µg/mL and the minimal effective concentration (Aspergillus lentulus [3]; read-out: MEC) is reported as 1.2 µg/mL. The minimal effective concentration (Aspergillus viridinutans [4]; read-out: MEC) was 0.67 µg/mL, the minimal effective concentration ([5]; read-out: MEC) was 0.12 µg/mL and the minimal effective concentration (Aspergillus lentulus [6]; read-out: MEC) was 0.91 µg/mL. The minimal effective concentration ([7]; read-out: MEC) was 0.16 µg/mL, the minimal effective concentration (Aspergillus lentulus [8]; read-out: MEC) was 0.38 µg/mL and the minimal effective concentration (Aspergillus fumigatus; read-out: MEC) was 0.12 µg/mL. It also gave a minimal effective concentration (Aspergillus lentulus [9]; read-out: MEC) of 0.29 µg/mL, a minimal effective concentration (Aspergillus lentulus [10]; read-out: MEC) of 0.33 µg/mL and a minimal effective concentration (Neosartorya hiratsukae [11]; read-out: MEC) of 0.66 µg/mL. For the same compound, the minimal effective concentration (Aspergillus lentulus [12]; read-out: MEC) was 0.11 µg/mL, the minimal effective concentration (Aspergillus lentulus [13]; read-out: MEC) was 0.25 µg/mL and the minimal effective concentration (Neosartorya hiratsukae [14]; read-out: MEC) was 0.03 µg/mL. For the same compound, the minimal effective concentration (Aspergillus lentulus [15]; read-out: MEC) was 0.42 µg/mL, the minimal effective concentration (Neosartorya hiratsukae [16]; read-out: MEC) was 0.03 µg/mL and the minimal effective concentration ([17]; read-out: MEC) was 1.3 µg/mL. For the same compound, the minimal effective concentration ([18]; read-out: MEC) was 0.62 µg/mL, the minimal effective concentration (Aspergillus lentulus [19]; read-out: MEC) was 0.18 µg/mL and the minimal effective concentration (Neosartorya hiratsukae [20]; read-out: MEC) was 0.34 µg/mL. For the same compound, the minimal effective concentration (Aspergillus viridinutans [21]; read-out: MEC) was 1 µg/mL, the minimal effective concentration ([22]; read-out: MEC) was 0.5 µg/mL and the minimal effective concentration (Aspergillus lentulus [23]; read-out: MEC) was 0.22 µg/mL. It also gave a minimal effective concentration (Aspergillus lentulus [24]; read-out: MEC) of 0.26 µg/mL, a minimal effective concentration (Aspergillus lentulus [25]; read-out: MEC) of 0.25 µg/mL and a minimal effective concentration (Aspergillus lentulus [26]; read-out: MEC) of 0.28 µg/mL. For the same compound, the minimal effective concentration ([27]; read-out: MEC) was 0.51 µg/mL and the minimal effective concentration ([28]; read-out: MEC) was 1 µg/mL.

— ChEMBL document CHEMBL1255284, “Aspergillus section Fumigati: antifungal susceptibility patterns and sequence-based identification” (2008)
